Like-named read-outs stand apart in the source and are kept apart here. Each block holds one molecule with its values, some of them ahead of it. Where no end group is shown, it is not given here. [ ]: non-standard residue; d: D form. AzaTyr = not defined here
Experiments:
[1] = SPR calibration with sucrose solutions; type: physicochemical; conditions: absence of the microporous membrane; calibration slope
In short: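 The SPR instrument was calibrated without the microporous membrane by successive injections of sucrose solutions with refractive indices from 1.33772 to 1.35589. Sensitivity is the response per refractive index unit (nm/RIU).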

[2] = SPR monitoring of sucrose diffusion/equilibration in dialysis chamber; type: physicochemical; conditions: for t eff unstirred (experimental): passive mixing, fit of SPR data with eqn (2); for experimental effective diffusion time: unstirred
In short: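 The dialysis chamber was a PDMS spacer (150 μm–1.0 mm) on the gold prism, filled with PBS and topped by a 0.4 μm-pore membrane. The sensor carried a 3-MPA-LHDLHD-OH monolayer. Sucrose was injected into the reservoir, and the SPR response was followed in the sensing chamber. Neither chamber was stirred, so mixing was by diffusion only. Effective diffusion time was fitted with c = ceq(1 – e^(–t/teff)).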

[3] = Theoretical effective diffusion through microporous membrane; conditions: 200 nm membrane pore radius
In short: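 This is a calculation, not a measurement: Deff/D0 through the membrane was computed with the Renkin equation from hydrodynamic radius (RH) and pore radius (RP), with a membrane pore diameter of 0.4 μm. Theoretical effective diffusion times assumed continuous stirring of the chambers.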

[4] = with microporous membrane
[5] = target: T1, CD36 (Homo sapiens, UniProt P16671); conditions: saline solution (stated for DBG178); CD36 SPR biosensor; cited from earlier work
[6] = target: T1, CD36; assay: CD36 SPR biosensor without dialysis chamber; type: binding; conditions: matrix not stated
[7] = target: T1, CD36; assay: CD36 SPR biosensor with dialysis chamber; type: binding; conditions: for SPR signal change: 10 μM peptide, buffer (PBS), CD36 sensor
In short: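 Hexahistidine-tagged CD36 was captured by Cu2+ chelation on a 3-MPA-LHDLHD-OH monolayer. The monolayer was self-assembled overnight, then NTA-coupled via EDC/NHS. A PDMS spacer was filled with PBS and capped with a 0.4 μm-pore membrane. Peptide in PBS, untreated serum or whole blood was injected into the reservoir for 90 min per concentration. Triplicates ran in separate sensing chambers, with blank serum/blood in the reference channel and background subtracted.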

[8] = target: hexahistidine-tagged type B scavenger receptor CD36 (cluster of differentiation 36) (UniProt P16671); assay: SPR
[9] = target: hexahistidine-tagged type B scavenger receptor CD36 (cluster of differentiation 36) (UniProt P16671); assay: SPR; remark: listed apart in the source
[10] = target: hexahistidine-tagged type B scavenger receptor CD36 (cluster of differentiation 36) (UniProt P16671); assay: SPR; remark: listed apart in the source

T1 sequence (P16671 whole entry): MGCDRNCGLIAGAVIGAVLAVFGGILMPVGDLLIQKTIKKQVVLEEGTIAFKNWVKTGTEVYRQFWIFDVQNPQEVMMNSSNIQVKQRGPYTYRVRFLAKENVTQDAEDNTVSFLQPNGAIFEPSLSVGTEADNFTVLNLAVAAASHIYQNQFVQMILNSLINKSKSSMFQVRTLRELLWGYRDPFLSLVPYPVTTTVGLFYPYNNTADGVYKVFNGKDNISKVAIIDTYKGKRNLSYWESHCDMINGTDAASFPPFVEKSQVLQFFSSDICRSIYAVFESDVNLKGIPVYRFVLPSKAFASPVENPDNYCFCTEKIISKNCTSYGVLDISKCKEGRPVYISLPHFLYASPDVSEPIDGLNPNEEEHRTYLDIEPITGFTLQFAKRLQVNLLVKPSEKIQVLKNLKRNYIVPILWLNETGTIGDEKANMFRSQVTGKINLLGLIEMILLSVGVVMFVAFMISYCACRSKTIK
Chain of hexahistidine-tagged type B scavenger receptor CD36 (cluster of differentiation 36) (P16671 whole entry): as above

Molecule: BSA: bovine serum albumin (BSA) (MW = 66.4 kDa)
- diffusion time required to observe a significant SPR response / large shift [4]: ~8 h

Molecule: H[dW]A[AzaTyr][dF]K-NH2 (reading uncertain; also: printed as His-D-Trp-Ala-AzaTyr-D-Phe-Lys-NH2) [DBG178 (His-D-Trp-Ala-AzaTyr-D-Phe-Lys-NH2)]
- SPR response at 7.5 uM [8]: 0.46 nm
- SPR response at the highest concentration [9]: 0.78 nm
- Kd [10]: 17 µM
- SPR response at 7.5 uM [10]: 0.49 nm
- SPR response at 8.75 uM [10]: 0.71 nm
- SPR response at the highest concentration [10]: 0.89 nm
- SPR signal change at 10 uM [10]: 0.28 nm

Further lines, with some results ahead:

- SPR sensitivity without microporous membrane [1]: 2221 nm/RIU
- t eff unstirred (experimental) ([2]; spacer 0.15 mm): 5529 s
- t eff unstirred (experimental) ([2]; spacer 0.30 mm): 9892 s
- t eff unstirred (experimental) ([2]; spacer 0.60 mm): 26 590 s
- experimental effective diffusion time ([2]; spacer 1 mm (1000 μm), b26 prints unit as hours): 15.5 h
- t eff unstirred (experimental) ([2]; spacer 1.00 mm): 55 687 s
- experimental effective diffusion time ([2]; spacer 150 μm): 1.5 h
- increase in equilibration time of the sensing chamber in absence of mixing ([2]; spacer 150 μm, unstirred experimental vs stirred theoretical): 300 fold
- RH/RP [3]: 0.00235
Molecule: OC[C@H]1O[C@@](CO)(O[C@H]2O[C@H](CO)[C@@H](O)[C@H](O)[C@H]2O)[C@@H](O)[C@@H]1O [Sucrose, sucrose]

- SPR response without the dialysis chamber ([6]; 8.75 μM, no dialysis chamber): 0.71 ± 0.10 nm
- SPR response without the microporous membrane ([6]; highest concentration): 0.89 nm
- SPR response ([7]; 7.5 μM, human serum, dialysis chamber, 90 min, reference-subtracted, triplicate): 0.49 ± 0.02 nm
- SPR signal change ([7]; dialysis chamber): 0.28 ± 0.11 nm
- concentrations that could not be detected ([7]; dialysis chamber, saline/PBS, 90 min per concentration): below 5 μM
- difference in SPR response with vs without dialysis chamber ([7]; highest concentration): 12%
- SPR response with the microdialysis chamber ([7]; highest concentration, matrix not stated): 0.78 nm
- calibration curve signal in human serum (in words) ([7]; human serum vs PBS, same concentration range, Fig. 3): increased in signal compared to PBS
- analysis time sufficient to reach equilibrium of the SPR sensor ([7]; whole blood, dialysis chamber, Fig. SI4): 90 min
- SPR response in whole blood (in words) ([7]; whole human blood, 5, 7.5 and 10 μM, vs human serum, Fig. 3): in great agreement with human serum
Molecule: His-D-Trp-Ala-AzaTyr-D-Phe-Lys-NH2 [DBG178]
- Kd [5]: 5 µM
- SPR response at nanomolar concentrations ([7]; nanomolar range, dialysis chamber): below the detection limit of the SPR sensor

- SPR signal change ([7]; dialysis chamber): –0.073 ± 0.030 nm
Molecule: His-D-Trp-AzaLeu-Trp-D-Phe-Ala-NH2 [CP-2B(i), reference compound]
- Kd [5]: 31 µM
